ChEMBL document CHEMBL2412956, “Synthesis and biological activity evaluation of 5-pyrazoline substituted 4-thiazolidinones” (Eur J Med Chem, 2013)

Key:
HCT-116 = test: Cytotoxicity against human HCT116 cells after 48 hrs by SRB assay; assay type: functional; settings: HCT-116, 48 h
In short: (§1)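 This was the NCI 60-cell-line five-dose screen, using 10-fold dilutions from 100 to 0.01 μM and continuous 48-h exposure. Growth was read by sulforhodamine B protein staining relative to time-zero and untreated controls. […] Where an endpoint was not reached, the value was given as beyond the range tested.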

NCI-H460 [1] = test: Cytotoxicity against human NCI-H460 cells after 48 hrs by SRB assay; assay type: functional; settings: NCI-H460, 48 h; in short: as §1
K562 [2] = test: Cytotoxicity against human K562 cells after 48 hrs by SRB assay; assay type: functional; settings: K562, 48 h; in short: as §1
HL-60(TB) [3] = test: Cytotoxicity against human HL-60(TB) cells after 48 hrs by SRB assay; assay type: functional; settings: HL-60, 48 h; in short: as §1
SR [4] = test: Cytotoxicity against human SR cells after 48 hrs by SRB assay; assay type: functional
In short: (§2)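 NCI 60-cell-line panel, five 10-fold concentrations from 100 μM to 0.01 μM (10⁻⁴ to 10⁻⁸ M) with 48-h continuous exposure. Growth was read by SRB protein staining against time-zero and untreated controls. […] Values beyond the tested range are expressed as greater or less than the limit.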

RPMI-8226 [5] = test: Cytotoxicity against human RPMI8226 cells after 48 hrs by SRB assay; assay type: functional; settings: RPMI-8226, 48 h; in short: as §1
BT-549 [6] = test: Cytotoxicity against human BT549 cells assessed as cell growth at 10 uM after 48 hrs by SRB assay relative to control; assay type: functional; settings: BT-549, 48 h, read-out: Activity
In short: (§3)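 NCI 60-cell-line primary screen. Test agent added once at 10⁻⁵ M, cultures incubated 48 h, end point by sulforhodamine B protein staining read spectrophotometrically. Value is percent growth of treated cells relative to untreated control cells.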

Hs-578T = test: Cytotoxicity against human Hs578T cells assessed as cell growth at 10 uM after 48 hrs by SRB assay relative to control; assay type: functional; settings: read-out: Activity; in short: as §3
MDA-MB-435 [7] = test: Cytotoxicity against human MDA-MB-435 cells assessed as cell growth at 10 uM after 48 hrs by SRB assay relative to control; assay type: functional; settings: MDA-MB-435, 48 h, read-out: Activity
In short: (§4)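 This was the NCI primary screen, with compound added once at 10⁻⁵ M and cultures incubated for 48 h. The endpoint was sulforhodamine B protein staining. Results are expressed as percent growth of treated cells relative to untreated control cells.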

UACC-62 [8] = test: Cytotoxicity against human UACC62 cells assessed as cell growth at 10 uM after 48 hrs by SRB assay relative to control; assay type: functional; settings: UACC-62, 48 h, read-out: Activity
In short: (§5)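 Single-dose NCI screen: compound at 10⁻⁵ M added to tumor cell cultures and incubated for 48 h. The SRB protein-binding dye end point was read spectrophotometrically. Results are percent growth of treated cells relative to untreated controls.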

NCI-H460 [9] = test: Cytotoxicity against human NCI-H460 cells assessed as cell growth at 10 uM after 48 hrs by SRB assay relative to control; assay type: functional; settings: NCI-H460, 48 h, read-out: Activity; in short: as §3
A549 [10] = test: Cytotoxicity against human A549 cells assessed as cell growth at 10 uM after 48 hrs by SRB assay relative to control; assay type: functional; settings: A549, 48 h, read-out: Activity; in short: as §4
NCI-H522 = test: Cytotoxicity against human NCI-H522 cells assessed as cell growth at 10 uM after 48 hrs by SRB assay relative to control; assay type: functional; settings: NCI-H522, 48 h, read-out: Activity; in short: as §4
T47D [11] = test: Cytotoxicity against human T47D cells assessed as cell growth at 10 uM after 48 hrs by SRB assay relative to control; assay type: functional; settings: read-out: Activity; in short: as §5
MCF7 [12] = test: Cytotoxicity against human MCF7 cells assessed as cell growth at 10 uM after 48 hrs by SRB assay relative to control; assay type: functional; settings: MCF7, 48 h, read-out: Activity; in short: as §4
PC-3 [13] = test: Cytotoxicity against human PC3 cells assessed as cell growth at 10 uM after 48 hrs by SRB assay relative to control; assay type: functional; settings: PC-3, 48 h, read-out: Activity; in short: as §4
SF-295 [14] = test: Cytotoxicity against human SF295 cells assessed as cell growth at 10 uM after 48 hrs by SRB assay relative to control; assay type: functional; settings: SF-295, 48 h, read-out: Activity; in short: as §4
KM12 = test: Cytotoxicity against human KM12 cells assessed as cell growth at 10 uM after 48 hrs by SRB assay relative to control; assay type: functional; settings: KM12, 48 h, read-out: Activity; in short: as §4
MOLT-4 [15] = test: Cytotoxicity against human MOLT4 cells assessed as cell growth at 10 uM after 48 hrs by SRB assay relative to control; assay type: functional; settings: MOLT-4, 48 h, read-out: Activity; in short: as §4
HL-60(TB) [16] = test: Cytotoxicity against human HL-60(TB) cells assessed as cell growth at 10 uM after 48 hrs by SRB assay relative to control; assay type: functional; settings: HL-60, 48 h, read-out: Activity; in short: as §4
CCRF-CEM = test: Cytotoxicity against human CCRF-CEM cells assessed as cell growth at 10 uM after 48 hrs by SRB assay relative to control; assay type: functional; settings: read-out: Activity; in short: as §4
RPMI-8226 [17] = test: Cytotoxicity against human RPMI8226 cells assessed as cell growth at 10 uM after 48 hrs by SRB assay relative to control; assay type: functional; settings: RPMI-8226, 48 h, read-out: Activity; in short: as §4
K562 [18] = test: Cytotoxicity against human K562 cells assessed as cell growth at 10 uM after 48 hrs by SRB assay relative to control; assay type: functional; settings: K562, 48 h, read-out: Activity; in short: as §4
SR [19] = test: Cytotoxicity against human SR cells assessed as cell growth at 10 uM after 48 hrs by SRB assay relative to control; assay type: functional; settings: read-out: Activity; in short: as §5
Trypanosoma cruzi = test: Antitrypanosomal activity against […] form of Trypanosoma cruzi Y infected in monkey […] cells assessed as parasite growth inhibition after 15 hrs by trypan blue staining-based hemocytometric analysis; assay type: functional, organism-based
T47D [20] = test: Cytotoxicity against human T47D cells after 48 hrs by SRB assay; assay type: functional; in short: as §2
BT-549 [21] = test: Cytotoxicity against human BT549 cells after 48 hrs by SRB assay; assay type: functional; settings: BT-549, 48 h; in short: as §1
[22] = Cytotoxicity against human Hs 578T cells after 48 hrs by SRB assay; assay type: functional; in short: as §1
MCF7 [23] = test: Cytotoxicity against human MCF7 cells after 48 hrs by SRB assay; assay type: functional; settings: MCF7, 48 h; in short: as §1
A498 = test: Cytotoxicity against human A498 cells after 48 hrs by SRB assay; assay type: functional; settings: A498, 48 h; in short: as §1
SK-MEL-5 = test: Cytotoxicity against human SK-MEL-5 cells after 48 hrs by SRB assay; assay type: functional; settings: SK-MEL-5, 48 h; in short: as §2
SF-539 = test: Cytotoxicity against human SF539 cells after 48 hrs by SRB assay; assay type: functional; settings: SF-539, 48 h; in short: as §1
NCI-H322M = test: Cytotoxicity against human NCI-H322M cells after 48 hrs by SRB assay; assay type: functional; in short: as §1
HOP-92 = test: Cytotoxicity against human HOP92 cells after 48 hrs by SRB assay; assay type: functional; settings: HOP-92, 48 h; in short: as §1
A549 [24] = test: Cytotoxicity against human A549 cells after 48 hrs by SRB assay; assay type: functional; settings: A549, 48 h; in short: as §1
MOLT-4 [25] = test: Cytotoxicity against human MOLT4 cells after 48 hrs by SRB assay; assay type: functional; settings: MOLT-4, 48 h; in short: as §1
DU-145 = test: Cytotoxicity against human DU145 cells after 48 hrs by SRB assay; assay type: functional; settings: DU-145, 48 h; in short: as §1
PC-3 [26] = test: Cytotoxicity against human PC3 cells after 48 hrs by SRB assay; assay type: functional; settings: PC-3, 48 h; in short: as §1
OVCAR-3 = test: Cytotoxicity against human OVCAR3 cells after 48 hrs by SRB assay; assay type: functional; settings: OVCAR-3, 48 h; in short: as §1
UACC-62 [27] = test: Cytotoxicity against human UACC62 cells after 48 hrs by SRB assay; assay type: functional; settings: UACC-62, 48 h; in short: as §2
MDA-MB-435 [28] = test: Cytotoxicity against human MDA-MB-435 cells after 48 hrs by SRB assay; assay type: functional; settings: MDA-MB-435, 48 h; in short: as §1
U-251 = test: Cytotoxicity against human U251 cells after 48 hrs by SRB assay; assay type: functional; settings: U-251, 48 h; in short: as §2
SF-295 [29] = test: Cytotoxicity against human SF295 cells after 48 hrs by SRB assay; assay type: functional; settings: SF-295, 48 h; in short: as §1
HCT-15 = test: Cytotoxicity against human HCT15 cells after 48 hrs by SRB assay; assay type: functional; settings: HCT-15, 48 h; in short: as §1

## O=C1NC(=O)/C(=C/C(=O)N2N=C(c3ccc4ccccc4c3)CC2c2ccc(Cl)cc2)S1 (stereo not drawn)
HCT-116
  GI50: 3.01 µM
  TGI: 13.9 µM
NCI-H460 [1]
  GI50: 1.89 µM
  TGI: 4.7 µM
K562 [2]
  GI50: 1.9 µM
  TGI: 11.2 µM
HL-60(TB) [3]
  GI50: 3.2 µM
  TGI: 6.48 µM
SR [4]
  GI50: 1.98 µM
  TGI: 5.92 µM
RPMI-8226 [5]
  GI50: 1.97 µM
  TGI: 5.88 µM
BT-549 [6]
  growth at 10 µM: 34.2%
Hs-578T
  growth at 10 µM: 35.6%
MDA-MB-435 [7]
  growth at 10 µM: 39.5%
UACC-62 [8]
  growth at 10 µM: 32.8%
NCI-H460 [9]
  growth at 10 µM: 25.9%
A549 [10]
  growth at 10 µM: 30%
NCI-H522
  growth at 10 µM: 23.2%
T47D [11]
  growth at 10 µM: 39.3%
MCF7 [12]
  growth at 10 µM: 34.4%
PC-3 [13]
  growth at 10 µM: 36%
SF-295 [14]
  growth at 10 µM: -5.27%
KM12
  growth at 10 µM: 25.8%
MOLT-4 [15]
  growth at 10 µM: 11.5%
HL-60(TB) [16]
  growth at 10 µM: 13.5%
CCRF-CEM
  growth at 10 µM: 16.7%
RPMI-8226 [17]
  growth at 10 µM: 2.48%
K562 [18]
  growth at 10 µM: 24.6%
SR [19]
  growth at 10 µM: 10.6%
Trypanosoma cruzi
  IC50: 0.3 µM
T47D [20]
  GI50: 1.53 µM
  TGI: 9.4 µM
BT-549 [21]
  GI50: 2.16 µM
  TGI: 7.75 µM
[22]
  GI50: 1.94 µM
  TGI: 8.26 µM
MCF7 [23]
  GI50: 2.53 µM
  TGI: 14.1 µM
A498
  GI50: 1.41 µM
  TGI: 5.38 µM
SK-MEL-5
  GI50: 2.09 µM
  TGI: 22.5 µM
SF-539
  GI50: 2.43 µM
  TGI: 5.79 µM
NCI-H322M
  GI50: 2.89 µM
  TGI: 100 µM
HOP-92
  GI50: 1.17 µM
  TGI: 9.72 µM
A549 [24]
  GI50: 3.06 µM
  TGI: 100 µM
MOLT-4 [25]
  GI50: 1.64 µM
DU-145
  GI50: 4.27 µM
  TGI: 100 µM
PC-3 [26]
  GI50: 4.94 µM
  TGI: 100 µM
OVCAR-3
  GI50: 2.9 µM
  TGI: 10.6 µM
UACC-62 [27]
  GI50: 2.66 µM
  TGI: 12.8 µM
MDA-MB-435 [28]
  GI50: 2.7 µM
  TGI: 16.5 µM
U-251
  GI50: 2.58 µM
  TGI: 13.2 µM
SF-295 [29]
  GI50: 2.45 µM
  TGI: 9.12 µM
HCT-15
  GI50: 2.41 µM
  TGI: 100 µM
